Measurements from different studies.
Each line is one published result; the experiments were not run side by side.
Target: Tyrosine-protein kinase Lck (LCK, Homo sapiens, UniProt P06239)

Structure (SMILES) | test | setting | endpoint | value
COc1ncccc1-c1cnn2ccc(N3CCN(C(=O)OC(C)C)CC3)nc12 | binding, competition with immobilised ligand | 1 µM | remaining binding | 100%
Cn1cc(-c2cc(F)cc(N3CCn4c(cc5c4CCCC5)C3=O)c2CO)cc(Nc2ccc(N3CCN(C4COC4)CC3)cn2)c1=O | enzyme activity, inhibitor | 0.1 µM | inhibition | -1%
Clc1ccc2c(C3CCN(CCc4c[nH]c5ccccc45)CC3)c[nH]c2c1 | enzyme activity, inhibitor | 10 µM | inhibition | 66%
Nc1ncc(-c2nc(N3CCOCC3)nc(N3CCOCC3)n2)c(C(F)F)n1 | enzyme activity, inhibitor | 10 µM | remaining activity | 92%
N#CC1(c2ccccn2)CCN(Cc2cc(C(=O)O)c(=O)n3ccccc23)CC1 | cell-free assay, competition with immobilised ligand | 1 µM | remaining binding | 97%
O=c1[nH]c2ccccc2n1C1CCN(Cc2ccc(-c3[nH]c4cc5ncnc5cc4nc3-c3ccccc3)cc2)CC1 | enzyme activity, inhibitor | 0.5 µM | remaining activity | 98.2%
Cc1nn(C)cc1-c1nc2c(N3CCN(Cc4ccc(Cl)cc4)CC3)c(Cl)cnc2[nH]1 | binding, competition with immobilised ligand | 1 µM | remaining binding | 100%
C#Cc1n[nH]c2c(-c3cn([C@@H](C)c4ccccc4)c(=O)[nH]c3=O)cc(F)cc12 | enzyme activity, inhibitor | 0.1 µM | inhibition | 10.5%
CC(C)(C)c1cc(C=C(C#N)C#N)cc(Br)c1O | enzyme activity, inhibitor | 0.5 µM | remaining activity | 87.8%
C#Cc1n[nH]c2c(-c3cn([C@@H](C)c4ccccn4)c(=O)[nH]c3=O)cc(F)cc12 | enzyme activity, inhibitor | 0.1 µM | inhibition | 8.8%
Cn1cncc1[C@](O)(COc1ccc(C#N)cc1-c1ccc(OC(F)(F)F)cc1)c1ccc(C#N)cc1 | cell-free assay, competition with immobilised ligand | 1 µM | remaining binding | 82%
